From ChEMBL document CHEMBL1127395, “Synthesis and antimicrobial activity of novel 3-[(aminopyrimidiniumyl)thio]methyl cephalosporins” (1994)
In brackets after ≈: the same amount, converted by molar mass.

Legend:
Escherichia coli = test: In vitro minimum inhibitory concentration for Escherichia coli (ATCC-10536) by agar dilution method; format: functional; conditions: Escherichia coli; read-out: MIC
Procedure, shortened: (§1)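 Two-fold serial dilutions of each compound dispersed in Mueller-Hinton agar; plates spot-inoculated with 2 μL of standard test strain at 10^7 CFU/mL, incubated 37 °C for 20 h; MIC read as lowest concentration inhibiting growth.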

Pseudomonas aeruginosa [1] = test: In vitro minimum inhibitory concentration for Pseudomonas aeruginosa (ATCC-27853) by agar dilution method; format: functional; conditions: Pseudomonas aeruginosa; read-out: MIC; procedure, shortened: as §1
Klebsiella aerogenes = test: In vitro minimum inhibitory concentration for Enterobacter aerogenes (ATCC-29751) by agar dilution method; format: functional; conditions: Klebsiella aerogenes; read-out: MIC; procedure, shortened: as §1
Salmonella typhimurium = test: In vitro minimum inhibitory concentration for Salmonella Typhimurium (ATCC-14028) by agar dilution method; format: functional, Salmonella enterica subsp. enterica serovar Typhimurium; conditions: Salmonella enterica; read-out: MIC; procedure, shortened: as §1
Staphylococcus aureus = test: In vitro minimum inhibitory concentration for Staphylococcus aureus (ATCC 6538p) by agar dilution method; format: functional; conditions: Staphylococcus aureus, ATCC 6538p; read-out: MIC; procedure, shortened: as §1
Proteus vulgaris = test: In vitro minimum inhibitory concentration for Proteus vulgaris (ATCC-6059) by agar dilution method; format: functional; conditions: Proteus vulgaris; read-out: MIC; procedure, shortened: as §1
Serratia marcescens = test: In vitro minimum inhibitory concentration for Serratia marcescens (ATCC-27117) by agar dilution method; format: functional; conditions: Serratia marcescens; read-out: MIC; procedure, shortened: as §1
[2] = system: Staphylococcus epidermidis; test: In vitro minimum inhibitory concentration for Staphylococcus epidermidis (ATCC-12228) by agar dilution method; format: functional; conditions: Staphylococcus epidermidis; read-out: MIC; procedure, shortened: as §1
Citrobacter freundii = test: In vitro minimum inhibitory concentration for Citrobacter freundii (ATCC-8090) by agar dilution method; format: functional; conditions: Citrobacter freundii; read-out: MIC; procedure, shortened: as §1
Enterobacter cloacae = test: In vitro minimum inhibitory concentration for Enterobacter cloacae (ATCC-27508) by agar dilution method; format: functional; conditions: Enterobacter cloacae; read-out: MIC; procedure, shortened: as §1
Pseudomonas aeruginosa [3] = test: In vitro minimum inhibitory concentration for Pseudomonas aeruginosa (ATCC 10145) by agar dilution method; format: functional; procedure, shortened: as §1
Klebsiella pneumoniae = test: In vitro minimum inhibitory concentration for Klebsiella pneumoniae (ATCC-10031) by agar dilution method; format: functional; conditions: Klebsiella pneumoniae; read-out: MIC

| Structure (SMILES) | MIC (Escherichia coli) [µg/mL] | MIC (Pseudomonas aeruginosa [1]) [µg/mL] | MIC (Klebsiella aerogenes) [µg/mL] | MIC (Salmonella typhimurium) [µg/mL] | MIC (Staphylococcus aureus) [µg/mL] | MIC (Proteus vulgaris) [µg/mL] | MIC (Serratia marcescens) [µg/mL] | MIC [2] [µg/mL] | MIC (Citrobacter freundii) [µg/mL] | MIC (Enterobacter cloacae) [µg/mL] | MIC (Pseudomonas aeruginosa [3]) [µg/mL] | MIC (Klebsiella pneumoniae) [µg/mL] |
| --- | --- | --- | --- | --- | --- | --- | --- | --- | --- | --- | --- | --- |
| CC(C)(O/N=C(\C(=O)NC1C(=O)N2C(C(=O)[O-])=C(CSc3nc(N)cc(N)[n+]3C3CC3)CSC12)c1cnc(N)s1)C(=O)O (stereo not given) | 0.13 (≈ 0.2 µM) | 2 (≈ 3.08 µM) | 2 (≈ 3.08 µM) | 0.5 (≈ 0.77 µM) | 4 (≈ 6.16 µM) | 0.13 (≈ 0.2 µM) | 0.25 (≈ 0.385 µM) | 2 (≈ 3.08 µM) | 0.13 (≈ 0.2 µM) | 0.03 (≈ 0.0462 µM) | 4 (≈ 6.16 µM) | 0.06 (≈ 0.0923 µM) |
| Cc1cc(C)[n+](C)c(SCC2=C(C(=O)[O-])N3C(=O)C(NC(=O)/C(=N\OC(C)(C)C(=O)O)c4cnc(N)s4)C3SC2)n1 (stereo not given) | 0.13 (≈ 0.209 µM) | 4 (≈ 6.43 µM) | 4 (≈ 6.43 µM) | 0.5 (≈ 0.804 µM) | 8 (≈ 12.9 µM) | 0.06 (≈ 0.0965 µM) | 0.25 (≈ 0.402 µM) | 8 (≈ 12.9 µM) | 0.25 (≈ 0.402 µM) | 0.06 (≈ 0.0965 µM) | 4 (≈ 6.43 µM) | 0.13 (≈ 0.209 µM) |
| CN[n+]1c(N)cc(N)nc1SCC1=C(C(=O)[O-])N2C(=O)C(NC(=O)/C(=N\OC(C)(C)C(=O)O)c3cnc(N)s3)C2SC1 (stereo not given) | 0.5 (≈ 0.783 µM) | 8 (≈ 12.5 µM) | 16 (≈ 25.1 µM) | 1 (≈ 1.57 µM) | 32 (≈ 50.1 µM) | 0.03 (≈ 0.047 µM) | 1 (≈ 1.57 µM) | 16 (≈ 25.1 µM) | 0.5 (≈ 0.783 µM) | 0.13 (≈ 0.204 µM) | 8 (≈ 12.5 µM) | 0.25 (≈ 0.391 µM) |
| CC(C)(O/N=C(\C(=O)NC1C(=O)N2C(C(=O)[O-])=C(CSc3nc(N)cc(N)[n+]3N)CSC12)c1cnc(N)s1)C(=O)O (stereo not given) | 0.06 (≈ 0.096 µM) | 1 (≈ 1.6 µM) | 1 (≈ 1.6 µM) | 0.13 (≈ 0.208 µM) | 4 (≈ 6.4 µM) | 0.02 (≈ 0.032 µM) | 0.06 (≈ 0.096 µM) | 2 (≈ 3.2 µM) | 0.06 (≈ 0.096 µM) | 0.02 (≈ 0.032 µM) | 1 (≈ 1.6 µM) | 0.06 (≈ 0.096 µM) |
| CCn1cc[n+]2c(SCC3=C(C(=O)[O-])N4C(=O)C(NC(=O)/C(=N\OC(C)(C)C(=O)O)c5cnc(N)s5)C4SC3)nc(N)cc12 (stereo not given) | 0.06 (≈ 0.0907 µM) | 2 (≈ 3.02 µM) | 2 (≈ 3.02 µM) | 0.13 (≈ 0.196 µM) | 4 (≈ 6.04 µM) | 0.06 (≈ 0.0907 µM) | 0.13 (≈ 0.196 µM) | 2 (≈ 3.02 µM) | 0.06 (≈ 0.0907 µM) | 0.02 (≈ 0.0302 µM) | 4 (≈ 6.04 µM) | 0.06 (≈ 0.0907 µM) |
| C[n+]1cc(Cc2ccccc2)c(N)nc1SCC1=C(C(=O)[O-])N2C(=O)C(NC(=O)/C(=N\OC(C)(C)C(=O)O)c3cnc(N)s3)C2SC1 (stereo not given) | 0.25 (≈ 0.358 µM) | 8 (≈ 11.4 µM) | 1 (≈ 1.43 µM) | 0.5 (≈ 0.716 µM) | 8 (≈ 11.4 µM) | 0.5 (≈ 0.716 µM) | 0.5 (≈ 0.716 µM) | 2 (≈ 2.86 µM) | 0.06 (≈ 0.0859 µM) | 0.03 (≈ 0.0429 µM) | 16 (≈ 22.9 µM) | 0.06 (≈ 0.0859 µM) |

Next, values leading:

| MIC (Escherichia coli) [µg/mL] | MIC (Pseudomonas aeruginosa [1]) [µg/mL] | MIC (Klebsiella aerogenes) [µg/mL] | MIC (Salmonella typhimurium) [µg/mL] | MIC (Staphylococcus aureus) [µg/mL] | MIC (Proteus vulgaris) [µg/mL] | MIC (Serratia marcescens) [µg/mL] | MIC [2] [µg/mL] | MIC (Citrobacter freundii) [µg/mL] | MIC (Enterobacter cloacae) [µg/mL] | MIC (Pseudomonas aeruginosa [3]) [µg/mL] | MIC (Klebsiella pneumoniae) [µg/mL] | Structure (SMILES) |
| --- | --- | --- | --- | --- | --- | --- | --- | --- | --- | --- | --- | --- |
| 0.25 (≈ 0.41 µM) | 2 (≈ 3.28 µM) | 2 (≈ 3.28 µM) | 0.5 (≈ 0.82 µM) | 32 (≈ 52.5 µM) | 0.031 (≈ 0.0508 µM) | 0.5 (≈ 0.82 µM) | 8 (≈ 13.1 µM) | 1 (≈ 1.64 µM) | 0.25 (≈ 0.41 µM) | 4 (≈ 6.56 µM) | 0.25 (≈ 0.41 µM) | CC(C)(O/N=C(\C(=O)NC1C(=O)N2C(C(=O)O)=C(CSc3nc(N)cc(N)n3)CSC12)c1cnc(N)s1)C(=O)O (stereo not given) |
| 0.5 (≈ 0.823 µM) | 32 (≈ 52.7 µM) | 8 (≈ 13.2 µM) | 4 (≈ 6.58 µM) | 32 (≈ 52.7 µM) | 0.25 (≈ 0.411 µM) | 2 (≈ 3.29 µM) | 8 (≈ 13.2 µM) | 0.5 (≈ 0.823 µM) | 0.5 (≈ 0.823 µM) | 64 (≈ 105 µM) | 0.5 (≈ 0.823 µM) | Cc1cc(C)nc(SCC2=C(C(=O)O)N3C(=O)C(NC(=O)/C(=N\OC(C)(C)C(=O)O)c4cnc(N)s4)C3SC2)n1 (stereo not given) |
| 1 (≈ 1.68 µM) | 8 (≈ 13.5 µM) | 8 (≈ 13.5 µM) | 1 (≈ 1.68 µM) | 32 (≈ 53.8 µM) | 0.063 (≈ 0.106 µM) | 1 (≈ 1.68 µM) | 16 (≈ 26.9 µM) | 1 (≈ 1.68 µM) | 0.5 (≈ 0.841 µM) | 16 (≈ 26.9 µM) | 0.5 (≈ 0.841 µM) | CC(C)(O/N=C(\C(=O)NC1C(=O)N2C(C(=O)O)=C(CSc3nccc(N)n3)CSC12)c1cnc(N)s1)C(=O)O (stereo not given) |
| 0.03 (≈ 0.0493 µM) | 1 (≈ 1.64 µM) | 1 (≈ 1.64 µM) | 0.13 (≈ 0.214 µM) | 4 (≈ 6.57 µM) | 0.06 (≈ 0.0986 µM) | 0.06 (≈ 0.0986 µM) | 2 (≈ 3.29 µM) | 0.03 (≈ 0.0493 µM) | < 0.008 | 2 (≈ 3.29 µM) | 0.03 (≈ 0.0493 µM) | C[n+]1ccc(N)nc1SCC1=C(C(=O)[O-])N2C(=O)C(NC(=O)/C(=N\OC(C)(C)C(=O)O)c3cnc(N)s3)C2SC1 (stereo not given) |
